Source: ChEMBL document CHEMBL2375320, “Synthesis and antimicrobial activity of polyhalo isophthalonitrile derivatives” (2013)
In brackets after ≈: the same amount, converted by molar mass. Activity calls are given as the source filed them. No cut-off for these calls is given here.

What was measured:
Type in all cases: functional
[1] = test system: Escherichia coli; assay: Antibacterial activity against Escherichia coli ATCC 8099 assessed as growth inhibition at 1000 ug/mL after 24 hrs by disk diffusion method
[2] = test system: Pseudomonas aeruginosa; assay: Antibacterial activity against Pseudomonas aeruginosa ATCC 15442 assessed as growth inhibition at 1000 ug/mL after 24 hrs by disk diffusion method; conditions: for zone of inhibition at 1000 µg/mL: ATCC 15442, 24 h, read-out: IZ
[3] = test system: Bacillus cereus; assay: Antibacterial activity against Bacillus cereus ATCC 14579 assessed as growth inhibition at 1000 ug/mL after 24 hrs by disk diffusion method; conditions: for zone of inhibition at 1000 µg/mL: ATCC 14579, 24 h, read-out: IZ
[4] = test system: Candida albicans; assay: Antifungal activity against Candida albicans ATCC 10231 assessed as growth inhibition at 1000 ug/mL after 72 hrs by disk diffusion method; conditions: for zone of inhibition at 1000 µg/mL: ATCC 10231, 72 h, read-out: IZ
In short: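 Candida grown and kept on Sabouraud glucose agar plates. Compounds screened at a fixed 1000 µg/mL, with fluconazole as positive control. Plates incubated at 26 °C for 72 h, then zones of inhibition measured in mm.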

[5] = test system: Staphylococcus aureus; assay: Antibacterial activity against Staphylococcus aureus ATCC 6538 assessed as growth inhibition at 1000 ug/mL after 24 hrs by disk diffusion method; conditions: for zone of inhibition at 1000 µg/mL: ATCC 6538, 24 h, read-out: IZ
[6] = test system: Candida albicans; assay: Antifungal activity against Candida albicans ATCC 10231 assessed as growth inhibition after 24 hrs by microbroth dilution method
In short: (§1)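 Tube dilution: each compound or positive control (norfloxacin, fluconazole) prepared in DMSO at 11 concentrations from 0.98 to 1000 µg/mL. Inoculum and sterile water added to tubes each holding 1 mL of compound solution. Tubes incubated 24 h and inspected for turbidity. MIC is the lowest concentration with no visible growth. Run in triplicate.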

[7] = test system: Staphylococcus aureus; assay: Antibacterial activity against Staphylococcus aureus ATCC 6538 assessed as growth inhibition after 24 hrs by microbroth dilution method; conditions: ATCC 6538, 24 h; in short: as §1
[8] = test system: Bacillus cereus; assay: Antibacterial activity against Bacillus cereus ATCC 14579 assessed as growth inhibition after 24 hrs by microbroth dilution method; conditions: ATCC 14579, 24 h; in short: as §1

SMILES | inhibition zone (IZ) [1] | inhibition zone (IZ) [2] | zone of inhibition at 1000 µg/mL [3] [mm] | inhibition zone (IZ) [4] | inhibition zone (IZ) [5] | MIC ([6]; ATCC 10231, 24 h) [µg/mL] | MIC [7] [µg/mL] | zone of inhibition at 1000 µg/mL [2] [mm] | zone of inhibition at 1000 µg/mL [4] [mm] | MIC [8] [µg/mL] | zone of inhibition at 1000 µg/mL [5] [mm] | zone of inhibition at 1000 µg/mL ([1]; ATCC 8099, 24 h, read-out: IZ) [mm] | inhibition zone (IZ) [3] | MIC [6]
COc1ccc(Nc2c(Cl)c(F)c(C#N)c(F)c2C#N)cc1 | inactive | inactive | 6.8 | inactive | inactive | – | – | – | – | – | – | – | – | –
N#Cc1c(F)c(F)c(Nc2ccccc2)c(C#N)c1F | inactive | – | 17.8 | – | – | 3.9 (≈ 14.3 µM) | 3.3 (≈ 12.1 µM) | 8 | 17.3 | 6.8 (≈ 24.9 µM) | 23 | – | – | –
CCn1cc(C(=O)O)c(=O)c2cc(F)c(N3CCNCC3)cc21 [NORFLOXACIN] | – | – | 15.2 | – | – | – | 0.5 (≈ 1.57 µM) | 18 | – | 0.5 (≈ 1.57 µM) | 19.9 | 31 | – | –
N#Cc1c(N)c(Cl)c(N2CCCCC2)c(C#N)c1N1CCCCC1 | inactive | inactive | – | – | inactive | – | – | – | – | – | – | – | inactive | –
N#Cc1c(F)c(F)c(Nc2ccc(Cl)cc2)c(C#N)c1F | inactive | – | 16.7 | – | – | 2.3 (≈ 7.48 µM) | 1.5 (≈ 4.88 µM) | 7.8 | 13.3 | 31.3 (≈ 102 µM) | 19.8 | – | – | –
N#Cc1c(F)c(Cl)c(NCc2ccccc2)c(C#N)c1F | inactive | inactive | 22.6 | – | – | 0.5 (≈ 1.65 µM) | 0.5 (≈ 1.65 µM) | – | 13.9 | 0.4 (≈ 1.32 µM) | 23.1 | – | – | –
N#Cc1c(F)c(F)c(NCc2ccccc2)c(C#N)c1F | inactive | inactive | 18.1 | – | – | 10.4 (≈ 36.2 µM) | 1.3 (≈ 4.53 µM) | – | 11.6 | 3.9 (≈ 13.6 µM) | 19.3 | – | – | –
N#Cc1c(Cl)c(Cl)c(Cl)c(C#N)c1Cl [CHLOROTHALONIL] | inactive | inactive | 20.2 | – | – | 0.5 (≈ 1.88 µM) | 0.5 (≈ 1.88 µM) | – | 9.9 | 0.7 (≈ 2.63 µM) | 20.1 | – | – | –
N#Cc1c(N)c(Cl)c(F)c(C#N)c1F | inactive | inactive | 7.4 | – | – | 15.6 (≈ 73 µM) | 46.9 (≈ 220 µM) | – | 7.3 | > 1000 | 8.6 | – | – | –
N#Cc1c(F)c(C#N)c(Sc2ccccc2)c(Cl)c1Sc1ccccc1 | inactive | inactive | – | inactive | inactive | – | – | – | – | – | – | – | inactive | –
CCCSc1c(Cl)c(N)c(C#N)c(Cl)c1C#N | inactive | inactive | 7 | – | – | > 1000 | 500 (≈ 1750 µM) | – | – | > 1000 | 7 | – | – | –
N#Cc1c(Cl)c(Cl)c(Nc2ccccc2)c(C#N)c1Cl | inactive | inactive | – | – | inactive | – | – | – | 15.3 | – | – | – | inactive | –
COc1ccc(Nc2c(F)c(F)c(C#N)c(F)c2C#N)cc1 | inactive | inactive | 8.6 | inactive | – | – | 375 (≈ 1240 µM) | – | – | > 1000 | 8.7 | – | – | inactive
N#Cc1c(F)c(Cl)c(Nc2ccc(Cl)cc2)c(C#N)c1F | inactive | – | 12.2 | inactive | – | – | 26 (≈ 80.2 µM) | 7.6 | – | 417 (≈ 1290 µM) | 10.7 | – | – | inactive
N#Cc1c(N)c(Cl)c(Cl)c(C#N)c1Cl | inactive | inactive | – | inactive | inactive | – | – | – | – | – | – | – | inactive | –
CCCSc1c(Cl)c(N)c(C#N)c(SCCC)c1C#N | inactive | inactive | – | – | – | > 1000 | 250 (≈ 767 µM) | – | – | > 1000 | 7.5 | – | inactive | –
CCCSc1c(Cl)c(N)c(C#N)c(F)c1C#N | inactive | inactive | 7.6 | – | – | > 500 | 1.6 (≈ 5.93 µM) | – | – | > 1000 | 8.5 | – | – | –
COc1ccc(Nc2c(Cl)c(Cl)c(C#N)c(Cl)c2C#N)cc1 | inactive | inactive | – | inactive | inactive | – | – | – | – | – | – | – | inactive | –
CCCSc1c(F)c(N)c(C#N)c(SCCC)c1C#N | inactive | inactive | 7.4 | – | – | – | – | – | – | – | 7.9 | – | – | –
N#Cc1c(N)c(Sc2ccccc2)c(Sc2ccccc2)c(C#N)c1Sc1ccccc1 | inactive | inactive | – | – | inactive | – | – | – | – | – | – | – | inactive | –
N#Cc1c(F)c(F)c(F)c(C#N)c1F | inactive | inactive | – | inactive | inactive | – | – | – | – | – | – | – | inactive | –
CN(C)CCCNc1c(F)c(N)c(C#N)c(F)c1C#N | inactive | inactive | 7.1 | – | – | – | – | – | – | – | 7 | – | – | –
N#Cc1c(Cl)c(Cl)c(NCc2ccccc2)c(C#N)c1Cl | inactive | inactive | – | inactive | inactive | – | – | – | – | – | – | – | inactive | –
N#Cc1c(Sc2ccccc2)c(F)c(Sc2ccccc2)c(C#N)c1Sc1ccccc1 | inactive | inactive | 9.8 | inactive | inactive | – | – | – | – | – | – | – | – | –
CN(C)CCCNc1c(Cl)c(N)c(C#N)c(F)c1C#N | inactive | inactive | 15 | – | – | – | – | – | – | – | 14.2 | – | – | –
N#Cc1c(F)c(Cl)c(F)c(C#N)c1F | inactive | inactive | – | inactive | inactive | – | – | – | – | – | – | – | inactive | –
OC(Cn1cncn1)(Cn1cncn1)c1ccc(F)cc1F [FLUCONAZOLE] | – | – | – | – | – | 1 (≈ 3.27 µM) | – | – | 22.5 | – | – | – | – | –
